Data taken from article PMC3865530 (Current pharmaceutical design, 2012).

Tests used:
Type in all cases: binding
AATT duplex sequence = assay: UV-thermal melting with AT-rich hairpin duplex DNA; conditions: ligand:DNA ratio 2:1; 80 mM KCl; Tm of free AATT 69 °C
[1] = test system: Tel24 human telomeric quadruplex DNA; assay: UV-thermal melting with telomeric quadruplex DNA; conditions: ligand:DNA ratio 4:1; 80 mM KCl; Tm of free Tel24 67 °C
(CG)4 duplex sequence = assay: UV-thermal melting with GC-rich hairpin duplex DNA; conditions: ligand:DNA ratio 2:1; 80 mM KCl; Tm of free (CG)4 63 °C
How it was run: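 Duplex melted in 10 mM K₂HPO₄, 80 mM KCl, 3 mM EDTA, pH 7.3, at 2–3 µM single-strand, in 1 cm quartz cuvettes. Ligand was titrated from stock to compound:DNA ratios up to 4:1. Absorbance at 260 nm was followed while heating at 0.5 °C/min. ΔTm was taken at 2:1, reproducible within ±1 °C.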

For `Cn1cc(NC(=O)c2cc(NC(=O)c3cc(NC=O)cn3C)cn2C)cc1C(=O)NCCC(=N)N` [Distamycin], the “∆Tm of AATT duplex” value (AATT duplex sequence) was “strong binder” and the “∆Tm of Tel24 quadruplex” value [1] was “did not show any significant increase”.
In the case of `COS(=O)(=O)[O-].Cc1cc2c3c([n+](C)c4ccc(F)cc4c3c1)-c1cc(F)ccc1N2C` [RHPS4, 3,11-difluoro-6,8,13-trimethyl-8H-quino[4,3,2-kl] acridinium methosulfate], the “∆Tm of (CG)4 duplex” value ((CG)4 duplex sequence) was “very little affinity”, the “∆Tm of AATT duplex” value (AATT duplex sequence) was “very little affinity” and the “∆Tm of Tel24 quadruplex” value [1] was “very similar melting values as DB832”.
